Results on 16 molecules are retold here after ChEMBL document CHEMBL4725245, “The synthesis and biological evaluation of nucleobases/tetrazole hybrid compounds: A new class of phosphodiesterase type 3 (PDE3) inhibitors” (Bioorg Med Chem, 2020).

One test deals with MCF7. As to the kind of experiment: Antiproliferative activity against human MCF7 cells assessed as growth inhibition after 24 hrs by MTT assay. The settings on record: MCF7, 24 h. In kind it is functional, cell-based. Summed up: (§1)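 Cells held in DMEM with 10% heat-inactivated FBS, penicillin and streptomycin at 37 °C, 5% CO2. HeLa seeded at 5000 cells/well or MCF-7 at 10,000 cells/well, grown overnight, then exposed to compounds at 0.0–200.0 µM (two-fold steps) for 24 h. MTT 0.5 mg/mL for 4 h at 37 °C, formazan dissolved in DMSO, absorbance read at 545 nm with 630 nm reference.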
A general note: Formazan colour is commonly taken as a measure of viable cells.

A further test has as its system HeLa. As to the kind of experiment: Antiproliferative activity against human HeLa cells assessed as reduction in cell viability after 24 hrs by MTT assay. In kind it is functional, cell-based. The essentials:
as §1

The target of test [1] is cGMP-inhibited 3',5'-cyclic phosphodiesterase 3A (Homo sapiens, UniProt Q14432). The experiment in a line: Inhibition of human PDE3A expressed in Sf9 cells using cAMP as substrate after 60 mins by IMAP TR-FRET assay. Background: TR-FRET usually uses a lanthanide donor and a delayed reading to cut background.
Sequence of cGMP-inhibited 3',5'-cyclic phosphodiesterase 3A (Q14432 whole entry): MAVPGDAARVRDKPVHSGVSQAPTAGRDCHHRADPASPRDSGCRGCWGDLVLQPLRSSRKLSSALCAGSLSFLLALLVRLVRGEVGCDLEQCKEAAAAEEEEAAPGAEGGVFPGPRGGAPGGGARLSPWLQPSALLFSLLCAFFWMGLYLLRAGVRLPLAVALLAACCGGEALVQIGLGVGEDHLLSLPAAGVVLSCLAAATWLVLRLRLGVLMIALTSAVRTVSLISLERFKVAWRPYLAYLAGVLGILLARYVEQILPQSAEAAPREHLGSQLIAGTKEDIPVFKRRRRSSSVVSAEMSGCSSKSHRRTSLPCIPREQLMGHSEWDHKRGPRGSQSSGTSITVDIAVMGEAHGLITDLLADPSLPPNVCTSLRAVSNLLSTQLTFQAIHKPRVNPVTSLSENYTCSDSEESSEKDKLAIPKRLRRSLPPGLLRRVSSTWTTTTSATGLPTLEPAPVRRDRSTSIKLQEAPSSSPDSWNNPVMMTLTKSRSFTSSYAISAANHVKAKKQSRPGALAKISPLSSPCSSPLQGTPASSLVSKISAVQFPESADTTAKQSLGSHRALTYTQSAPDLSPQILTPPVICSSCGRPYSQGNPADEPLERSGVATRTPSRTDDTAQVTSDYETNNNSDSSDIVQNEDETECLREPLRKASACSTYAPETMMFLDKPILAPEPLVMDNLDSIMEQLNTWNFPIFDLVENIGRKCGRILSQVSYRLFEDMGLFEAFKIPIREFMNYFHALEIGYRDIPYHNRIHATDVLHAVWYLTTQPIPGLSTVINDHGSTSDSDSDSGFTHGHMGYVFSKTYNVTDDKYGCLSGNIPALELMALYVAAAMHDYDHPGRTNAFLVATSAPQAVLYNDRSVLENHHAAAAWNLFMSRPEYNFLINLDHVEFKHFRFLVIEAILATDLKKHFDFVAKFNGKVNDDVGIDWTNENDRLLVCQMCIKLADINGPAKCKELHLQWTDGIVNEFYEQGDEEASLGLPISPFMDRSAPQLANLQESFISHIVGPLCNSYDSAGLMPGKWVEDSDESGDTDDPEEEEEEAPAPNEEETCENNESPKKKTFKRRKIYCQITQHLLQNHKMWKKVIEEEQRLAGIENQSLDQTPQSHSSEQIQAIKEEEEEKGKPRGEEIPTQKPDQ

The IC50 is the concentration needed to halve the response being measured. In the case of `Nc1nc2c(ncn2CCCOc2ccc(-c3nnn[nH]3)cc2)c(=O)[nH]1`, the IC50 in the test with MCF7 was 25.7 µM; in the test on HeLa, 18.4 µM.
In the case of `Nc1nc2c(ncn2CCCCOc2ccc(-c3nnn[nH]3)cc2)c(=O)[nH]1`, the IC50 is 90.5 µM in the test with MCF7 and 68 µM in the test with HeLa.
On to `O=c1ccnc(SCCCOc2ccc(-c3nnn[nH]3)cc2)[nH]1`, for which the IC50 with MCF7 worked out at 80.7 µM; with HeLa, 57.7 µM.
As for `Cn1cnc2c1c(=O)n(CCCOc1ccc(-c3nnn[nH]3)cc1)c(=O)n2C`, the results for the IC50 in the test on MCF7 and with HeLa were 73.3 µM and 61.1 µM, respectively.
As for `O=c1ccnc(SCCCCOc2ccc(-c3nnn[nH]3)cc2)[nH]1`, the 50% inhibitory concentration (IC50) came out at 68.4 µM with MCF7, 0.00513 µM in test [1] and 50.6 µM with HeLa.
On to `Cn1c(=O)c2c(ncn2CCCOc2ccc(-c3nnn[nH]3)cc2)n(C)c1=O`, for which the IC50 worked out at 74.7 µM in the test with MCF7, 0.00583 µM in test [1] and 55.3 µM with HeLa.
For the molecule `Nc1ncnc2c1ncn2CCCOc1ccc(-c2nnn[nH]2)cc1`, the IC50 with MCF7 was determined as 29.4 µM; with HeLa it was 21.1 µM.
On to `O=c1cnn(CCCCOc2ccc(-c3nnn[nH]3)cc2)c(=O)[nH]1`, for which the IC50 with MCF7 was determined as 76 µM; in the test with HeLa, 63.3 µM.
Take `Cn1cnc2c1c(=O)n(CCCCOc1ccc(-c3nnn[nH]3)cc1)c(=O)n2C`: the figures for the IC50 in the test with MCF7 and with HeLa were 73.7 µM and 59.9 µM, respectively.
In the case of `O=c1ccn(CCCOc2ccc(-c3nnn[nH]3)cc2)c(=O)[nH]1`, the IC50 is 54 µM in the test on MCF7 and 38.9 µM in the test on HeLa.
For `Cn1c(=O)c2c(ncn2CCCCOc2ccc(-c3nnn[nH]3)cc2)n(C)c1=O`, the IC50 with MCF7 turned out to be 59.5 µM; with HeLa, 45.1 µM.
As to `O=c1ccn(CCCCOc2ccc(-c3nnn[nH]3)cc2)c(=O)[nH]1`, the IC50 in the test with MCF7 stood at 35.8 µM; with HeLa, 25.6 µM.
`Nc1ncnc2c1ncn2CCCCOc1ccc(-c2nnn[nH]2)cc1`: the IC50 was 54.5 µM in the test on MCF7, 0.00391 µM in test [1] and 38.4 µM in the test on HeLa.
Take `O=c1cnn(CCCOc2ccc(-c3nnn[nH]3)cc2)c(=O)[nH]1`: the IC50 in the test on MCF7 was 65.6 µM; in the test with HeLa, 49.3 µM.
Consider `O=C1CCc2cc(OCCCCc3nnnn3C3CCCCC3)ccc2N1` [CILOSTAZOL], for which half-maximal inhibition in test [1] (IC50) was put at 0.00389 µM.
For `CN(Cc1cnc2nc(N)nc(N)c2n1)c1ccc(C(=O)N[C@@H](CCC(=O)O)C(=O)O)cc1` [METHOTREXATE], the IC50 stood at 49.2 µM in the test with MCF7 and 27.9 µM in the test on HeLa.
